This assay addresses T1, Pyrroline-5-carboxylate reductase (Arabidopsis thaliana, UniProt P54904).
T1 sequence (P54904 whole entry): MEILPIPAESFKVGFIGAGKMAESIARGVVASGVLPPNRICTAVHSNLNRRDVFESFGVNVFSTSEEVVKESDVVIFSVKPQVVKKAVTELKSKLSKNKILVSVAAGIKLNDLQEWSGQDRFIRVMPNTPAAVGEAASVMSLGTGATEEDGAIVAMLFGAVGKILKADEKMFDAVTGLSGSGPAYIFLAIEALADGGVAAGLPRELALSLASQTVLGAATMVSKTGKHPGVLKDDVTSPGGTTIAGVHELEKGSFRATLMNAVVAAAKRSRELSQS
Description: Inhibition of Arabidopsis thaliana P5C reductase catalytic activity. The following applies: read-out: I50. The gist of the method:
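P5C reductase partially purified from A. thaliana Columbia suspension-cultured cells by ammonium sulfate cut and two DEAE-Sephacel steps. Assay at 35 °C: 100 mM Tris-HCl pH 8.0, 0.1 mM MgCl2, 2 mM DL-P5C, 0.25 mM NADH. Read as NADH oxidation at 340 nm, or as P5C loss by ninhydrin at 535 nm. Inhibitor neutralised to pH 7.4, tested over 0.010–5 mM. I50 from regression of % control activity versus log concentration.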

Drawing on ChEMBL document CHEMBL3046072, “Plant P5C reductase as a new target for aminomethylenebisphosphonates” (J Agric Food Chem, 2007), this text covers IC50 for one compound.

Take `O=P(O)(O)C(Nc1cc(Cl)cc(Cl)c1)P(=O)(O)O` [(3,5-DICHLOROPHENYLAMINO)METHYLENEDIPHOSPHONIC ACID]: the IC50 was 77 µM.
